Source: PubChem BioAssay AID651753 (Broad Institute, 2012)
Several values for one entry are separate records, joined by “and”; a condition that tells them apart may be missing. Identical values can stand only once. Activity calls are given as the source filed them.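 How the source made its calls: active means falling-signal curve whose AC50 is no more than twice the top valid dose; inconclusive means flat fit with moderate inhibition, or poor fit; inactive means the rest.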

System: SK-MEL-5 TRPM1-promoter luciferase, luminescence, 24 h
Test: MITF transcriptional reporter suppression – cell-based, SK-MEL-5, luciferase, dry powder, set 10, dose response (AID 651753)
Conditions: not given
Method in brief: (§1)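 Signal: Steady-Glo luminescence, 5 min at room temperature; Assay system: TRPM1-promoter luciferase SK-MEL-5 melanoma cells; Medium: DMEM lacking phenol red, plus 10% heat-inactivated FBS; Timing: compound addition one day post-seeding, then 24 h exposure at 37 °C.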

**Q.** For `NC1=CC(=O)c2ccccc2C1=O`, which AC50 is on record?
**A.** The AC50 was 1.39 µM.

**Q.** With `COC1=C(NS(=O)(=O)c2ccccc2)C(=O)c2ccccc2C1=O` as the compound, how does the AC50 read?
**A.** Its AC50 is 8.13 µM.

**Q.** Which AC50 does the source give for `CC(C)N1CCN(C2=C(Nc3ccc(F)cc3)C(=O)c3ccccc3C2=O)CC1` here?
**A.** The AC50 was 29.2 µM.

**Q.** For `O=C(NC1=C(N2CCN(c3ccccc3)CC2)C(=O)c2ccccc2C1=O)c1ccccc1`, which AC50 is on record?
**A.** The AC50 was > 70 µM (inactive).

**Q.** With `CN1CCN(C2=C(Nc3ccc(F)cc3F)C(=O)c3ccccc3C2=O)CC1` as the compound, how does the AC50 read?
**A.** The AC50 was 13.1 µM.

**Q.** For `O=C1C(Nc2ccc(Br)cc2)=C(N2CCCCC2)C(=O)c2ccccc21`, which AC50 is on record?
**A.** Its AC50 is 19.2 µM.

**Q.** For `CC(C)N1CCN(C2=C(Nc3ccc(F)cc3F)C(=O)c3ccccc3C2=O)CC1`, which AC50 is on record?
**A.** Its AC50 is 12.6 µM.

**Q.** Which AC50 does the source give for `CCN1CCN(C2=C(Nc3ccc(F)cc3F)C(=O)c3ccccc3C2=O)CC1` here?
**A.** The AC50 was 11.4 µM.

**Q.** With `COc1ccc(NC2=C(N3CCCCC3)C(=O)c3ccccc3C2=O)cc1` as the compound, how does the AC50 read?
**A.** The AC50 was 17.2 µM.

**Q.** With `NS(=O)(=O)c1ccc(NC2=CC(=O)c3ccccc3C2=O)cc1` as the compound, how does the AC50 read?
**A.** The AC50 was 0.651 µM and 0.229 µM.

**Q.** With `O=C1C(Nc2ccc(Cl)cc2)=C(N2CCCC2)C(=O)c2ccccc21` as the compound, how does the AC50 read?
**A.** The AC50 was > 70 µM (inactive).

**Q.** Which AC50 does the source give for `O=C1C(Nc2cccc(Cl)c2)=C(N2CCCC2)C(=O)c2ccccc21` here?
**A.** The AC50 was > 70 µM (inactive).

**Q.** With `Cc1ccc(NC2=CC(=O)c3ccccc3C2=O)cc1` as the compound, how does the AC50 read?
**A.** The AC50 was 3.13 µM.

**Q.** For `O=C1C=C(Nc2ccc([N+](=O)[O-])c(C(F)(F)F)c2)C(=O)c2ccccc21`, which AC50 is on record?
**A.** The AC50 was 0.718 µM.

**Q.** For `O=C1C(Nc2ccc(F)cc2)=C(N2CCCCC2)C(=O)c2ccccc21`, which AC50 is on record?
**A.** Its AC50 is 18.5 µM.

**Q.** For `O=C1C=C(Nc2ccccc2)C(=O)c2ccccc21`, which AC50 is on record?
**A.** Its AC50 is 3.89 µM.

System: not listed separately
Test: as above
Conditions: SK-MEL-5 TRPM1-promoter luciferase, luminescence, 24 h; at 35 µM (top of the series)
Method in brief: as §1

**Q.** With `Cc1ccc(NC2=CC(=O)c3ccccc3C2=O)cc1` as the compound, how does the activity change, negative = inhibition read?
**A.** The activity change, negative = inhibition was 76.9% (inactive).
